Results published in ChEMBL document CHEMBL5046314, “Repositioning of a Diaminothiazole Series Confirmed to Target the Cyclin-Dependent Kinase CRK12 for Use in the Treatment of African Animal Trypanosomiasis” (J Med Chem, 2022).
The source made the active and inactive calls. The rule behind the calls is not given here.

Columns and labels:
Trypanosoma vivax [1] = assay: Antitrypanosomal activity against bloodstream Trypanosoma vivax STIB 719/ ILRAD 560 infected in NMRI mouse assessed as reduction in parasitemia at 3 mg/kg, sc administered for 4 days; assay type: functional; parameters: scale not given: the % may be the effect or the level left; conditions: time 4 day
Trypanosoma congolense [2] = assay: Antitrypanosomal activity against bloodstream Trypanosoma congolense IL3000 infected in NMRI mouse assessed as reduction in parasitemia at 3 mg/kg, sc administered for 4 days; assay type: functional; parameters: scale not given: the % may be the effect or the level left; conditions: time 4 day
Trypanosoma congolense [3] = assay: Antitrypanosomal activity against bloodstream Trypanosoma congolense IL3000 infected in Fulani Zebu cattle assessed as reduction in parasitemia at 10 mg/kg, IM administered as single dose monitered for 100 days; assay type: functional, organism-based; conditions: time 100.0 day
Method in brief: (§1)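 Female Fulani Zebu cattle infected with the named strain received 10 mg/kg of the free base by IM injection. The vehicle was Kolliphor EL, N-methyl pyrrolidone, 2-pyrrolidone and 11% water. Dosing was once or twice 15 h apart. Saline vehicle controls got 0.2 mL/kg twice, 15 h apart. Animals were followed for 100 days after treatment to score cure.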

Trypanosoma vivax [4] = assay: Antitrypanosomal activity against bloodstream Trypanosoma vivax STIB 719/ ILRAD 560 infected in Fulani Zebu cattle assessed as reduction in parasitemia at 10 mg/kg, IM administered twice daily and measured after 4 days; assay type: functional, organism-based; conditions: time 4.0 day
Trypanosoma congolense [5] = assay: Antitrypanosomal activity against bloodstream Trypanosoma congolense IL3000 infected in NMRI mouse assessed as reduction in parasitemia at 10 mg/kg, sc administered once daily for 4 days; assay type: functional; parameters: scale not given: the % may be the effect or the level left
Trypanosoma vivax [6] = assay: Antitrypanosomal activity against bloodstream Trypanosoma vivax STIB 719/ ILRAD 560 infected in NMRI mouse assessed as reduction in parasitemia at 10 mg/kg, sc administered for 2 days; assay type: functional; parameters: scale not given: the % may be the effect or the level left; conditions: time 2 day
Trypanosoma congolense [7] = assay: Antitrypanosomal activity against bloodstream Trypanosoma congolense IL3000 infected in NMRI mouse assessed as reduction in parasitemia at 10 to 100 ng/ml administered via sc implanted ALZET osmotic pumps for 48 hrs; assay type: functional, organism-based; conditions: dose 10-100 ng/ml
Trypanosoma vivax [8] = assay: Antitrypanosomal activity against bloodstream Trypanosoma vivax STIB 719/ ILRAD 560 infected in NMRI mouse assessed as reduction in parasitemia at 10 mg/kg, sc administered for 4 days; assay type: functional; parameters: scale not given: the % may be the effect or the level left
Trypanosoma vivax [9] = assay: Antitrypanosomal activity against bloodstream Trypanosoma vivax STIB 719/ ILRAD 560 infected in Fulani Zebu cattle assessed as reduction in parasitemia at 10 mg/kg, IM administered twice daily and measured after for 100 days; assay type: functional, organism-based; conditions: time 100.0 day; method in brief: as §1
Trypanosoma vivax [10] = assay: Antitrypanosomal activity against bloodstream Trypanosoma vivax STIB 719/ ILRAD 560 infected in Fulani Zebu cattle assessed as reduction in parasitemia at 10 mg/kg, IM administered as single dose monitered for 100 days; assay type: functional, organism-based; conditions: time 100.0 day; method in brief: as §1
Trypanosoma vivax [11] = assay: Antitrypanosomal activity against bloodstream Trypanosoma vivax STIB 719/ ILRAD 560 infected in NMRI mouse assessed as reduction in parasitemia at 3 mg/kg, sc QD for 4 days and measured twice a week for 21 days; parameters: scale not given: the % may be the effect or the level left; conditions: time 21 day
Trypanosoma vivax [12] = assay: Antitrypanosomal activity against bloodstream Trypanosoma vivax STIB 719/ ILRAD 560 infected in NMRI mouse assessed as reduction in parasitemia at 30 mg/kg, sc administered as single dose and measured twice a week for 21 days; assay type: functional; parameters: scale not given: the % may be the effect or the level left; conditions: time 21 day
[13] = test system: Trypanosoma brucei brucei; assay: Antitrypanosomal activity against bloodstream Trypanosoma brucei brucei infected in NMRI mouse assessed as parasite growth inhibition at 3 mg/kg, po BID for 4 days; assay type: functional; parameters: scale not given: the % may be the effect or the level left; conditions: time 4 day
Trypanosoma vivax [14] = assay: Antitrypanosomal activity against bloodstream Trypanosoma vivax STIB 719/ ILRAD 560 infected in NMRI mouse assessed as reduction in parasitemia at 10 mg/kg, sc BID for 4 days and measured twice a week for 21 days; assay type: functional; parameters: scale not given: the % may be the effect or the level left; conditions: time 21 day
Trypanosoma congolense [15] = assay: Antitrypanosomal activity against bloodstream Trypanosoma congolense KONT 2/133 infected in Friesian-Holstein calf assessed as reduction in parasitemia at 5 mg/kg, sc BID and measured after 3 days; assay type: functional, organism-based; conditions: time 3.0 day

SMILES: CC(C)CS(=O)(=O)N[C@H]1CC[C@H](Nc2nc(N)c(C(=O)c3c(Cl)cccc3Cl)s2)CC1
- Activity (Trypanosoma vivax [1]): 100%
- Activity (Trypanosoma congolense [2]): 100%

SMILES: CC(C)CS(=O)(=O)N[C@H]1CC[C@H](Nc2nc(N)c(C(=O)c3c(F)cc(CN(C)C)cc3F)s2)CC1
- Activity (Trypanosoma vivax [1]): 100%
- Activity (Trypanosoma congolense [3]): inactive
- Activity (Trypanosoma vivax [4]): inactive
- Activity (Trypanosoma congolense [5]; time 4 day): 100%
- Activity (Trypanosoma vivax [6]): 100%
- Activity (Trypanosoma congolense [7]): Active
- Activity (Trypanosoma vivax [8]; time 4 day): 100%
- Activity (Trypanosoma vivax [9]): inactive
- Activity (Trypanosoma vivax [10]): inactive

SMILES: CC(C)CS(=O)(=O)N[C@H]1CC[C@H](Nc2nc(N)c(C(=O)c3c(F)cc(CN4CCN(C)CC4)cc3F)s2)CC1
- Activity (Trypanosoma vivax [8]; time 4.0 day): inactive

SMILES: CC(C)CS(=O)(=O)N[C@H]1CC[C@H](Nc2nc(N)c(C(=O)c3c(F)cc(CN4CCCC4)cc3F)s2)CC1.Cl
- Activity (Trypanosoma vivax [8]; time 4 day): 100%

SMILES: CC(C)CS(=O)(=O)N[C@H]1CC[C@H](Nc2nc(N)c(C(=O)c3c(F)cc(CN4CCOCC4)cc3F)s2)CC1
- Activity (Trypanosoma congolense [5]; time 4.0 day): inactive
- Activity (Trypanosoma vivax [8]; time 4.0 day): inactive

SMILES: CC(C)CS(=O)(=O)N[C@H]1CC[C@H](Nc2nc(N)c(C(=O)c3c(F)cccc3F)s2)CC1
- Activity (Trypanosoma vivax [11]): 100%
- Activity (Trypanosoma vivax [12]): 100%
- Activity [13]: 100%
- Activity (Trypanosoma vivax [14]): 100%
- Activity (Trypanosoma congolense [15]): Active

SMILES: CNCc1cc(F)c(C(=O)c2sc(N[C@H]3CC[C@H](NS(=O)(=O)CC(C)C)CC3)nc2N)c(F)c1.Cl
- Activity (Trypanosoma congolense [5]; time 4 day): 100%
- Activity (Trypanosoma vivax [8]; time 4 day): 100%
